Results from PMC9933479 (ACS Omega, 2023).

What was measured:
Assay in all cases: MTT assay, cytotoxicity/growth inhibition
MCF-7 (breast carcinoma) = type: cell-based; details: Homo sapiens; for IC50: MCF7; for inhibition at 20 µM: MCF7, 48 h, read-out: Cytotoxic Activity (% Growth Inhibition)
Outline: (§1)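 Cells were grown in RPMI (A549, HCT-116, PC-3) or DMEM (MCF-7) with 10% FBS at 37 °C and 5% CO2. Seeding per well was […] and PC-3 8 × 10^4 cells. […] MTT 250 μg/mL, 4 h; DMSO; A570; triplicate; mean ± SE.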

A549 (lung carcinoma) = type: cell-based, human; details: for Cytotoxic Activity (% Growth Inhibition): A549, 20 μM concentration, MTT, 48 h, 20 µM; for IC50 / inhibition at 20 µM: Homo sapiens; for IC50: A549; for inhibition at 20 µM: A549, 48 h, read-out: Cytotoxic Activity (% Growth Inhibition), A549, 20 μM concentration, MTT, 48 h
Outline: as §1

[1] = test system: PC-3 (prostate carcinoma); type: cell-based; details: Homo sapiens; for inhibition at 20 µM: 48 h, read-out: Cytotoxic Activity (% Growth Inhibition)
Outline: as §1

[2] = test system: HCT-116 (colon carcinoma); type: cell-based; details: Homo sapiens; for IC50: HCT-116; for inhibition at 20 µM: HCT-116, 48 h, read-out: Cytotoxic Activity (% Growth Inhibition)
Outline: as §1

With `C=C1CC[C@@H]2[C@](C)(CO)[C@H](O)CC[C@@]2(C)[C@@H]1C/C=C1/C(=O)OC[C@H]1O` [Compound 1, Andrographolide, reference compound] the IC50 (MCF-7 (breast carcinoma)) was > 20 µM, the inhibition at 20 µM (MCF-7 (breast carcinoma)) was 42.93 ± 0.05% and the “Cytotoxic Activity (% Growth Inhibition)” value (A549 (lung carcinoma)) was 21.64 ± 0.22%. The IC50 (A549 (lung carcinoma)) was > 20 µM, the inhibition at 20 µM (A549 (lung carcinoma)) was 21% and the IC50 [1] was > 20 µM. For the same compound, the inhibition at 20 µM [1] was 0%, the IC50 [2] was > 20 µM and the inhibition at 20 µM [2] was 4.86 ± 0.25%.

With `C[C@@]12COC(c3ccccc3)O[C@@H]1CC[C@]1(C)C2CC=C(COC(=O)c2ccccc2)[C@H]1/C=C/C1=CCOC1=O` (stereo partly drawn) [Compound 8a, ((4aR,6aR,7S,10bR)-6a,10b-Dimethyl-7-((E)-2-(2-oxo-2,5-dihydrofuran-3-yl)vinyl)-3-phenyl-4a,5,6,6a,7,10,10a,10b-octahydro-1H-naphtho[2,1-d][1,3]dioxin-8-yl)methyl Benzoate] the IC50 (MCF-7 (breast carcinoma)) was > 20 µM, the inhibition at 20 µM (MCF-7 (breast carcinoma)) was 9.68 ± 0.14% and the “Cytotoxic Activity (% Growth Inhibition)” value (A549 (lung carcinoma)) was 72.82 ± 0.05%. The IC50 (A549 (lung carcinoma)) was 10.6 µM, the inhibition at 20 µM (A549 (lung carcinoma)) was 72% and the IC50 [1] was > 20 µM. The inhibition at 20 µM [1] was 0%, the IC50 [2] was > 20 µM and the inhibition at 20 µM [2] was 21.12 ± 0.19%.

With `COc1cccc(C(=O)OCC2=CCC3[C@]4(C)COC(c5ccccc5)O[C@@H]4CC[C@@]3(C)[C@@H]2/C=C/C2=CCOC2=O)c1` (stereo partly drawn) [Compound 8b, ((4aR,6aR,7S,10bR)-6a,10b-Dimethyl-7-((E)-2-(2-oxo-2,5-dihydrofuran-3-yl)vinyl)-3-phenyl-4a,5,6,6a,7,10,10a,10b-octahydro-1H-naphtho[2,1-d][1,3]dioxin-8-yl)methyl 3-Methoxybenzoate] the inhibition at 20 µM (MCF-7 (breast carcinoma)) was 6.04 ± 0.12%, the “Cytotoxic Activity (% Growth Inhibition)” value (A549 (lung carcinoma)) was 48.88 ± 0.17% and the inhibition at 20 µM (A549 (lung carcinoma)) was < 52%. The inhibition at 20 µM [1] was 0% and the inhibition at 20 µM [2] was 11.72 ± 0.11%.

`C[C@@]12COC(c3ccccc3)O[C@@H]1CC[C@]1(C)C2CC=C(COC(=O)c2cccc(F)c2)[C@H]1/C=C/C1=CCOC1=O` (stereo partly drawn) [Compound 8c, ((4aR,6aR,7S,10bR)-6a,10b-Dimethyl-7-((E)-2-(2-oxo-2,5-dihydrofuran-3-yl)vinyl)-3-phenyl-4a,5,6,6a,7,10,10a,10b-octahydro-1H-naphtho[2,1-d][1,3]dioxin-8-yl)methyl 3-Fluorobenzoate] was tested, and the inhibition at 20 µM (MCF-7 (breast carcinoma)) was 2.06 ± 0.04%, the inhibition at 20 µM (A549 (lung carcinoma)) was 41.7 ± 0.45% and the inhibition at 20 µM [1] was 0%. For the same compound, the inhibition at 20 µM [2] was 19.3 ± 0.37%.

`C[C@@]12COC(c3ccccc3)O[C@@H]1CC[C@]1(C)C2CC=C(COC(=O)c2cccc(Cl)c2)[C@H]1/C=C/C1=CCOC1=O` (stereo partly drawn) [Compound 8d, ((4aR,6aR,7S,10bR)-6a,10b-Dimethyl-7-((E)-2-(2-oxo-2,5-dihydrofuran-3-yl)vinyl)-3-phenyl-4a,5,6,6a,7,10,10a,10b-octahydro-1H-naphtho[2,1-d][1,3]dioxin-8-yl)methyl 3-Chlorobenzoate] gave an inhibition at 20 µM (MCF-7 (breast carcinoma)) of 2.4 ± 0.084%, an inhibition at 20 µM (A549 (lung carcinoma)) of 30.11 ± 0.11% and an inhibition at 20 µM [1] of 0%. It also gave an inhibition at 20 µM [2] of 0%.

In the case of `C[C@@]12COC(c3ccccc3)O[C@@H]1CC[C@]1(C)C2CC=C(COC(=O)c2cccc(Br)c2)[C@H]1/C=C/C1=CCOC1=O` (stereo partly drawn) [Compound 8e, ((4aR,6aR,7S,10bR)-6a,10b-Dimethyl-7-((E)-2-(2-oxo-2,5-dihydrofuran-3-yl)vinyl)-3-phenyl-4a,5,6,6a,7,10,10a,10b-octahydro-1H-naphtho[2,1-d][1,3]dioxin-8-yl)methyl 3-Bromobenzoate], the inhibition at 20 µM (MCF-7 (breast carcinoma)) is reported as 0%, the inhibition at 20 µM (A549 (lung carcinoma)) is reported as 31.59 ± 0.23% and the inhibition at 20 µM [1] is reported as 0%. It also gave an inhibition at 20 µM [2] of 0%.

`C[C@@]12COC(c3ccccc3)O[C@@H]1CC[C@]1(C)C2CC=C(COC(=O)c2cccc(I)c2)[C@H]1/C=C/C1=CCOC1=O` (stereo partly drawn) [Compound 8f, ((4aR,6aR,7S,10bR)-6a,10b-Dimethyl-7-((E)-2-(2-oxo-2,5-dihydrofuran-3-yl)vinyl)-3-phenyl-4a,5,6,6a,7,10,10a,10b-octahydro-1H-naphtho[2,1-d][1,3]dioxin-8-yl)methyl 3-Iodobenzoate] gave an inhibition at 20 µM (MCF-7 (breast carcinoma)) of 0%, an inhibition at 20 µM (A549 (lung carcinoma)) of 30.98 ± 0.25% and an inhibition at 20 µM [1] of 0%. For the same compound, the inhibition at 20 µM [2] was 33.25 ± 0.11%.

`C[C@@]12COC(c3ccccc3)O[C@@H]1CC[C@]1(C)C2CC=C(COC(=O)c2ccoc2)[C@H]1/C=C/C1=CCOC1=O` (stereo partly drawn) [Compound 8g, ((4aR,6aR,7S,10bR)-6a,10b-Dimethyl-7-((E)-2-(2-oxo-2,5-dihydrofuran-3-yl)vinyl)-3-phenyl-4a,5,6,6a,7,10,10a,10b-octahydro-1H-naphtho[2,1-d][1,3]dioxin-8-yl)methyl Furan-3-carboxylate] was tested, and the inhibition at 20 µM (MCF-7 (breast carcinoma)) was 0%, the inhibition at 20 µM (A549 (lung carcinoma)) was 40.95 ± 0.39% and the inhibition at 20 µM [1] was 25 ± 0.58%. The inhibition at 20 µM [2] was 0%.

`C[C@@]12COC(c3ccccc3)O[C@@H]1CC[C@]1(C)C2CC=C(COC(=O)c2cccc(C(F)(F)F)c2)[C@H]1/C=C/C1=CCOC1=O` (stereo partly drawn) [Compound 8h, ((4aR,6aR,7S,10bR)-6a,10b-Dimethyl-7-((E)-2-(2-oxo-2,5-dihydrofuran-3-yl)vinyl)-3-phenyl-4a,5,6,6a,7,10,10a,10b-octahydro-1H-naphtho[2,1-d][1,3]dioxin-8-yl)methyl 3-(Trifluoromethyl)benzoate] was tested, and the inhibition at 20 µM (MCF-7 (breast carcinoma)) was 0%, the “Cytotoxic Activity (% Growth Inhibition)” value (A549 (lung carcinoma)) was 69.48 ± 0.42% and the inhibition at 20 µM (A549 (lung carcinoma)) was 69%. For the same compound, the inhibition at 20 µM [1] was 54 ± 0.62% and the inhibition at 20 µM [2] was 4.8 ± 0.02%.

`Cc1cccc(C(=O)OCC2=CCC3[C@]4(C)COC(c5ccccc5)O[C@@H]4CC[C@@]3(C)[C@@H]2/C=C/C2=CCOC2=O)c1` (stereo partly drawn) [Compound 8i, ((4aR,6aR,7S,10bR)-6a,10b-Dimethyl-7-((E)-2-(2-oxo-2,5-dihydrofuran-3-yl)vinyl)-3-phenyl-4a,5,6,6a,7,10,10a,10b-octahydro-1H-naphtho[2,1-d][1,3]dioxin-8-yl)methyl 3-Methylbenzoate] was tested, and the inhibition at 20 µM (MCF-7 (breast carcinoma)) was 4.37 ± 0.01%, the “Cytotoxic Activity (% Growth Inhibition)” value (A549 (lung carcinoma)) was 67.66 ± 0.23% and the inhibition at 20 µM (A549 (lung carcinoma)) was 68%. The inhibition at 20 µM [1] was 0% and the inhibition at 20 µM [2] was 4.35 ± 0.54%.

With `COc1cc(OC)cc(C(=O)OCC2=CCC3[C@]4(C)COC(c5ccccc5)O[C@@H]4CC[C@@]3(C)[C@@H]2/C=C/C2=CCOC2=O)c1` (stereo partly drawn) [Compound 8j, ((4aR,6aR,7S,10bR)-6a,10b-Dimethyl-7-((E)-2-(2-oxo-2,5-dihydrofuran-3-yl)vinyl)-3-phenyl-4a,5,6,6a,7,10,10a,10b-octahydro-1H-naphtho[2,1-d][1,3]dioxin-8-yl)methyl 3,5-Dimethoxybenzoate] the inhibition at 20 µM (MCF-7 (breast carcinoma)) was 48 ± 0.91%, the “Cytotoxic Activity (% Growth Inhibition)” value (A549 (lung carcinoma)) was 51 ± 0.48% and the inhibition at 20 µM (A549 (lung carcinoma)) was < 52%. For the same compound, the inhibition at 20 µM [1] was 55.8 ± 0.49% and the inhibition at 20 µM [2] was 47.2 ± 0.75%.

Compound `COc1cc(C(=O)OCC2=CCC3[C@]4(C)COC(c5ccccc5)O[C@@H]4CC[C@@]3(C)[C@@H]2/C=C/C2=CCOC2=O)cc(OC)c1OC` (stereo partly drawn) [Compound 8k, ((4aR,6aR,7S,10bR)-6a,10b-Dimethyl-7-((E)-2-(2-oxo-2,5-dihydrofuran-3-yl)vinyl)-3-phenyl-4a,5,6,6a,7,10,10a,10b-octahydro-1H-naphtho[2,1-d][1,3]dioxin-8-yl)methyl 3,4,5-Trimethoxybenzoate] has an inhibition at 20 µM (MCF-7 (breast carcinoma)) of 46 ± 0.77%, an inhibition at 20 µM (A549 (lung carcinoma)) of 20.4 ± 0.73% and an inhibition at 20 µM [1] of 5.6 ± 0.59%. The inhibition at 20 µM [2] was 50 ± 0.62%.

In the case of `COc1ccc(C(=O)OCC2=CCC3[C@]4(C)COC(c5ccccc5)O[C@@H]4CC[C@@]3(C)[C@@H]2/C=C/C2=CCOC2=O)cc1Cl` (stereo partly drawn) [Compound 8l, ((4aR,6aR,7S,10bR)-6a,10b-Dimethyl-7-((E)-2-(2-oxo-2,5-dihydrofuran-3-yl)vinyl)-3-phenyl-4a,5,6,6a,7,10,10a,10b-octahydro-1H-naphtho[2,1-d][1,3]dioxin-8-yl)methyl 3-Chloro-4-methoxybenzoate], the inhibition at 20 µM (MCF-7 (breast carcinoma)) is reported as 51 ± 0.5%, the “Cytotoxic Activity (% Growth Inhibition)” value (A549 (lung carcinoma)) is reported as 61.6 ± 0.83% and the inhibition at 20 µM (A549 (lung carcinoma)) is reported as < 60%. For the same compound, the inhibition at 20 µM [1] was 62 ± 0.97% and the inhibition at 20 µM [2] was 36.2 ± 0.8%.

`C[C@@]12COC(c3ccccc3)O[C@@H]1CC[C@]1(C)C2CC=C(COC(=O)c2ccc(Br)cc2F)[C@H]1/C=C/C1=CCOC1=O` (stereo partly drawn) [Compound 8m, ((4aR,6aR,7S,10bR)-6a,10b-Dimethyl-7-((E)-2-(2-oxo-2,5-dihydrofuran-3-yl)vinyl)-3-phenyl-4a,5,6,6a,7,10,10a,10b-octahydro-1H-naphtho[2,1-d][1,3]dioxin-8-yl)methyl 4-Bromo-2-fluorobenzoate] gave an inhibition at 20 µM (MCF-7 (breast carcinoma)) of 44 ± 0.24%, an inhibition at 20 µM [1] of 0% and an inhibition at 20 µM [2] of 30.4 ± 0.9%.

`C[C@@]12COC(c3ccccc3)O[C@@H]1CC[C@]1(C)C2CC=C(COC(=O)c2ccccc2C(F)(F)F)[C@H]1/C=C/C1=CCOC1=O` (stereo partly drawn) [Compound 8n, ((4aR,6aR,7S,10bR)-6a,10b-Dimethyl-7-((E)-2-(2-oxo-2,5-dihydrofuran-3-yl)vinyl)-3-phenyl-4a,5,6,6a,7,10,10a,10b-octahydro-1H-naphtho[2,1-d][1,3]dioxin-8-yl)methyl 2-(Trifluoromethyl)benzoate] was tested, and the inhibition at 20 µM (MCF-7 (breast carcinoma)) was 55 ± 0.69%, the inhibition at 20 µM (A549 (lung carcinoma)) was 18 ± 1.4% and the inhibition at 20 µM [1] was 55 ± 0.56%. The inhibition at 20 µM [2] was 31.3 ± 0.89%.

With `COc1cc(C(=O)OCC2=CCC3[C@](C)(CO)[C@H](O)CC[C@@]3(C)[C@@H]2/C=C/C2=CCOC2=O)cc(OC)c1OC` (stereo partly drawn) [Compound 9k, ((1S,5R,6R,8aR)-6-Hydroxy-5-(hydroxymethyl)-5,8a-dimethyl-1-((E)-2-(2-oxo-2,5-dihydrofuran-3-yl)vinyl)-1,4,4a,5,6,7,8,8a-octahydronaphthalen-2-yl)methyl 3,4,5-Trimethoxybenzoate] the inhibition at 20 µM (MCF-7 (breast carcinoma)) was 41 ± 0.87%, the inhibition at 20 µM (A549 (lung carcinoma)) was 29.4 ± 0.82% and the inhibition at 20 µM [2] was 19.8 ± 0.68%.
